Publication PMC2832854 (NeuroImage, 2009)
“And” between values parts separate entries of the source, which are not always exact repeats. Identical values can stand only once. Like-named read-outs stand apart in the source and are kept apart here.

Columns and labels:
[1] = biological target: TSPO; type: binding, human; conditions: for Ki: read-out: KI of PBR28, displacement of [3H]PK 11195, mean ± SD; for Specific Binding: single radioligand concentration normalized to 0.5 nM, displacer PBR28
[2] = biological target: TSPO; conditions: read-out: KI to monkey brain, ref Briard et al., 2008; cited from earlier work
[3] = biological target: ABCB1 (P-glycoprotein) (Homo sapiens, UniProt P08183); type: cell-based; conditions: 5 nM radioligand
ABCB1 (P-glycoprotein), sequence (P08183 whole entry): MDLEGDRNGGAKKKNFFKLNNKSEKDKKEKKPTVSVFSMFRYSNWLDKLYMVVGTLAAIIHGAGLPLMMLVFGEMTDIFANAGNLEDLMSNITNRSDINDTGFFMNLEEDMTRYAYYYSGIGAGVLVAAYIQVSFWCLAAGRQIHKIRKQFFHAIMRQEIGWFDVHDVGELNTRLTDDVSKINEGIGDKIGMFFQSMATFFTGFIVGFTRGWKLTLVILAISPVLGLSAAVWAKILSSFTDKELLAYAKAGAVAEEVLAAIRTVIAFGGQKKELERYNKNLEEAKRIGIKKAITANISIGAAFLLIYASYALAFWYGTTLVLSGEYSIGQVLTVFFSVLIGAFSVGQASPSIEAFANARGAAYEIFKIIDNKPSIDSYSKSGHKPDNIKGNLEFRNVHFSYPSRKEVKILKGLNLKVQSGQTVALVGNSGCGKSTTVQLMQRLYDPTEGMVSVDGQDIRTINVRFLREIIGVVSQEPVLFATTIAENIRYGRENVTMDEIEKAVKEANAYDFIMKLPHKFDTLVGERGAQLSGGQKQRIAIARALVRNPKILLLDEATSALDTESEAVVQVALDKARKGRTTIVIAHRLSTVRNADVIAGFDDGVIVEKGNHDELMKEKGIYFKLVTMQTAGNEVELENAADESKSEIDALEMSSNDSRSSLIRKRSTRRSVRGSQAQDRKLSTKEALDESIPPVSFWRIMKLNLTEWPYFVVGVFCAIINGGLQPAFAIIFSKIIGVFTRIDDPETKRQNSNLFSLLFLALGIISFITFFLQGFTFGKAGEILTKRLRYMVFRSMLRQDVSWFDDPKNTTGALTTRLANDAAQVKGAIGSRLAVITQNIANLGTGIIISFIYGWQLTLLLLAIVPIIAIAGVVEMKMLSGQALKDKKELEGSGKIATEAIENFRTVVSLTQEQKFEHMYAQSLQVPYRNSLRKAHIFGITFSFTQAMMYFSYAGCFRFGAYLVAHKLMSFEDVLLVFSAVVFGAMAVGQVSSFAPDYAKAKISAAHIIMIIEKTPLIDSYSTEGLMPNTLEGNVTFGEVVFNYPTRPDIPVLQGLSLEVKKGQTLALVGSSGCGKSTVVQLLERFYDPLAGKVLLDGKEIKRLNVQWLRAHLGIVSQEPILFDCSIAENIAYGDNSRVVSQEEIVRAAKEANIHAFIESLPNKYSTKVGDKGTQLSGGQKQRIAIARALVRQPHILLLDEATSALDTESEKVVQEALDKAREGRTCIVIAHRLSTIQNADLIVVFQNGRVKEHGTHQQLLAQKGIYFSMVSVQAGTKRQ

[4] = biological target: ABCC1 (Homo sapiens, UniProt P33527); test: Substrate specificity: radioligand accumulation in MCF-7 / MCF-7/VP16 cells; type: cell-based; conditions: 5 nM radioligand
ABCC1, sequence (P33527 whole entry): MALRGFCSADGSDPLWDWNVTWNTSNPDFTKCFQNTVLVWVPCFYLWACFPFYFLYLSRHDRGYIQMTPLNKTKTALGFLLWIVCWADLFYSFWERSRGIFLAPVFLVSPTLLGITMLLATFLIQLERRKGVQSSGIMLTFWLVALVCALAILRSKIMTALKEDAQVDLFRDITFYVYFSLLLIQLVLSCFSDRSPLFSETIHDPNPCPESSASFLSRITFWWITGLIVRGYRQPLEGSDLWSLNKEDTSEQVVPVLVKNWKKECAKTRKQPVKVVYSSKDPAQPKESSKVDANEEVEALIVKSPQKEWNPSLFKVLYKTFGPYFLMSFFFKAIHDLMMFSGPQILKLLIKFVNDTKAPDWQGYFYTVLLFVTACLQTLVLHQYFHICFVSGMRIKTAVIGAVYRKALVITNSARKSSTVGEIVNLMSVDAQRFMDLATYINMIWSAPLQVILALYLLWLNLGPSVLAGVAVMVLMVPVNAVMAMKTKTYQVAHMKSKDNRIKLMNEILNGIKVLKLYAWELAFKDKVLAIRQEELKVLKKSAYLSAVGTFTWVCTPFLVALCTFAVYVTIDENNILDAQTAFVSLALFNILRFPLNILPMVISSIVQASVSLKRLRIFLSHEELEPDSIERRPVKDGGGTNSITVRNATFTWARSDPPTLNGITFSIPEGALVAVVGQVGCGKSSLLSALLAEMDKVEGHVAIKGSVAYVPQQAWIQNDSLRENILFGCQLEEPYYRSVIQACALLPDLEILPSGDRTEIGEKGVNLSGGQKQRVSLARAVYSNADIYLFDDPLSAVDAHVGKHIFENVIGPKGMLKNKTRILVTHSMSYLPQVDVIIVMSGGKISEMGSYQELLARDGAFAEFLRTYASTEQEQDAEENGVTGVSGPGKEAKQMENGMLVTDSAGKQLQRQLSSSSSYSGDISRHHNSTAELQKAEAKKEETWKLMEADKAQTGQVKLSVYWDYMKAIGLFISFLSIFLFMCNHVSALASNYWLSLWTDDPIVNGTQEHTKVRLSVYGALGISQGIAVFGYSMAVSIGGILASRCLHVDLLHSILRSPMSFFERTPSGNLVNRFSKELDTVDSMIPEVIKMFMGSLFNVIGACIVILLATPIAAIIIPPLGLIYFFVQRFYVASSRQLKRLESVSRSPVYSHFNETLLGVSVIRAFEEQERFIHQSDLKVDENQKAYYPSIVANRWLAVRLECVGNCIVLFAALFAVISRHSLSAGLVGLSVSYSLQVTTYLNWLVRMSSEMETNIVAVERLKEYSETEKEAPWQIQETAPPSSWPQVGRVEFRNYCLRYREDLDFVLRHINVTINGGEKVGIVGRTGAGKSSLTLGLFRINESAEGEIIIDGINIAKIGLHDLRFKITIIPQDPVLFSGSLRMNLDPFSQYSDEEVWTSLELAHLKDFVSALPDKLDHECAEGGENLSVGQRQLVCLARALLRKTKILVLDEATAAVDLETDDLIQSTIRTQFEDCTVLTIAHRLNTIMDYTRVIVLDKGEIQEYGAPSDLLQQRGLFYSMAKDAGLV

[5] = biological target: T1, ABCG2 (Homo sapiens, UniProt Q9UNQ0); test: Substrate specificity: radioligand accumulation in H460 / H460/MX20 cells; type: cell-based; conditions: 5 nM radioligand
T1 sequence (Q9UNQ0 1-655): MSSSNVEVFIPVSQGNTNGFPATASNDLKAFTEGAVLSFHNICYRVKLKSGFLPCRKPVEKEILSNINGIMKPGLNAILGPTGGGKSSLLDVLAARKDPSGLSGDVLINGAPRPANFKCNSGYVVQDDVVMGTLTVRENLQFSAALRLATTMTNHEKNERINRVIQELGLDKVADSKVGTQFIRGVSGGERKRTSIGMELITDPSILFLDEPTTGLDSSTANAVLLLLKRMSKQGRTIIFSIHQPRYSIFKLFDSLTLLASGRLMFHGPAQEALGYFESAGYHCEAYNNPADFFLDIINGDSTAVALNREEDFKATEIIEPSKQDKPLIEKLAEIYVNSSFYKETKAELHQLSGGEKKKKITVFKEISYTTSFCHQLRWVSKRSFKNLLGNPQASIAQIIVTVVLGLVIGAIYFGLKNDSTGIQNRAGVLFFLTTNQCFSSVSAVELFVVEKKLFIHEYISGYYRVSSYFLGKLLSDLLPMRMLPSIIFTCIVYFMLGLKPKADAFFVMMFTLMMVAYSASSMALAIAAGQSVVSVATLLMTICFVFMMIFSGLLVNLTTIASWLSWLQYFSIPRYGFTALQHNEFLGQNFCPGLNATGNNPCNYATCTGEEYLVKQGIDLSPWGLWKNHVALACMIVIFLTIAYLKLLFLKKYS

[6] = tested on: 18 kDa translocator protein (TSPO); test: Human whole-body PET imaging, organ uptake in binders and non-binders; type: in vivo; conditions: for Organ uptake (area under time-activity curve): 5 to 20 min
[7] = tested on: TSPO; type: in vivo, rhesus monkeys (Macaca mulatta); conditions: for Decrease of area under the curve by pre-blockade: 0 to 120 min, nonradioactive PBR28; for Time at which uptake declined to 50% of peak: after pre-blockade
In short: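 Two male rhesus monkeys (13.2 ± 2.1 kg) each had two scans. The baseline scan followed i.v. 11C-labelled TSPO radioligand (276 ± 8 MBq, posterior tibial vein). The second followed unlabelled TSPO ligand 5 mg/kg i.v. given 30 min before radioligand (277 ± 21 MBq). 2D dynamic whole-body PET covered 4 segments, head to upper thigh, in 22 frames (75 s–15 min) over 120 min. Organ SUV curves were integrated over 5–20 and 0–120 min.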

[8] = tested on: TSPO; type: in vivo, rhesus monkeys
[9] = tested on: TSPO; conditions: cited from earlier work
[10] = tested on: TSPO; conditions: 0 to 120 min, ref Imaizumi et al., 2008, cited from earlier work
[11] = saturation curve, homologous displacement, binders

## COc1ccccc1CN(C(C)=O)c1cnccc1Oc1ccccc1 [PBR28]
[1]; binders
  Ki: 6.1 ± 6.4 nM
[1]; non-binders
  Ki: 67 nM and 67.4 nM
[2]
  Ki: 0.94 nM

## COc1ccccc1CN(C(C)=O)c1cnccc1Oc1ccccc1 [[^3H]PBR28] [listing 1 of 2 here]
[3]
  Substrate for transporter: neither [^3H]PK 11195 nor [^3H]PBR8 was a substrate
[4]
  Substrate for transporter: neither [^3H]PK 11195 nor [^3H]PBR8 was a substrate
[5]
  Substrate for transporter: neither [^3H]PK 11195 nor [^3H]PBR8 was a substrate

## COc1ccccc1CN(C(C)=O)c1cnccc1Oc1ccccc1 [[^3H]PBR28] [listing 2 of 2 here]
[1]; eight non-binders vs ten binders, single radioligand concentration
  Specific binding, fold lower in non-binders than in binders: 36 fold
[1]; leukocyte membranes
  Affinity for TSPO, fold lower in non-binders than in binders: more than ten-fold lower affinity
[1]; [11]
  Bmax: 16.9 ± 8.0 pmol / mg protein
  Kd: 1.8 ± 0.6 nM
[1]; binders
  Specific Binding: 7.2 ± 2.2 pmol / mg protein

## CCC(C)N(C)C(=O)c1cc2ccccc2c(-c2ccccc2Cl)n1 (stereo not shown) [[^3H]PK 11195]
[1]; [11]
  Bmax: 10.4 ± 7.1 pmol / mg protein
[1]; saturation curve, homologous displacement, non-binders
  Bmax: 15.1 ± 12.0 pmol / mg protein
[1]; binders
  Specific Binding: 1.3 ± 0.5 pmol / mg protein
[3]
  Substrate for transporter: neither [^3H]PK 11195 nor [^3H]PBR8 was a substrate
[4]
  Substrate for transporter: neither [^3H]PK 11195 nor [^3H]PBR8 was a substrate
[5]
  Substrate for transporter: neither [^3H]PK 11195 nor [^3H]PBR8 was a substrate

## CC[C@@H](C)N([11CH3])C(=O)c1cc2ccccc2c(-c2ccccc2Cl)n1 [[^11C]-(R)-PK 11195]
[6]; brain, binders (n = 5)
  Organ uptake (area under time-activity curve): 18.8 ± 1.0 SUV • min
[6]; brain, non-binders (n = 5)
  Organ uptake (area under time-activity curve): 17.5 ± 2.0 SUV • min
[6]; heart, binders (n = 5)
  Organ uptake (area under time-activity curve): 59.8 ± 4.9 SUV • min
[6]; heart, non-binders (n = 5)
  Organ uptake (area under time-activity curve): 48.8 ± 2.8 SUV • min
[6]; kidney, binders (n = 5)
  Organ uptake (area under time-activity curve): 63.8 ± 3.2 SUV • min
[6]; kidney, non-binders (n = 5)
  Organ uptake (area under time-activity curve): 60.7 ± 12.3 SUV • min
[6]; lung, binders (n = 5)
  Organ uptake (area under time-activity curve): 25.6 ± 3.7 SUV • min
[6]; lung, non-binders (n = 5)
  Organ uptake (area under time-activity curve): 18.7 ± 2.5 SUV • min
[6]; spleen, binders (n = 5)
  Organ uptake (area under time-activity curve): 65.6 ± 9.3 SUV • min
[6]; spleen, non-binders (n = 5)
  Organ uptake (area under time-activity curve): 53.4 ± 11.4 SUV • min
[7]; brain
  Decrease of area under the curve by pre-blockade: 14%
  Time at which uptake declined to 50% of peak: 30 min
[7]; brain, 5 to 20 min, baseline
  Area under the time-activity curve: 28.2 SUV • min
[7]; brain, 5 to 20 min, pre-blocked with PBR28 5 mg/kg i.v.
  Area under the time-activity curve: 29.1 SUV • min
[7]; heart, 5 to 20 min, baseline
  Area under the time-activity curve: 75.1 SUV • min
[7]; heart, 5 to 20 min, pre-blocked with PBR28 5 mg/kg i.v.
  Area under the time-activity curve: 33.6 SUV • min
[7]; kidney
  Decrease of area under the curve by pre-blockade: 30%
[7]; kidney, 5 to 20 min, baseline
  Area under the time-activity curve: 166.3 SUV • min
[7]; kidney, 5 to 20 min, pre-blocked with PBR28 5 mg/kg i.v.
  Area under the time-activity curve: 60.5 SUV • min
[7]; lung
  Decrease of area under the curve by pre-blockade: 31%
[7]; lung, 5 to 20 min, baseline
  Area under the time-activity curve: 29.6 SUV • min
[7]; lung, 5 to 20 min, pre-blocked with PBR28 5 mg/kg i.v.
  Area under the time-activity curve: 18.3 SUV • min
[7]; other organs
  Time at which uptake declined to 50% of peak: ≤ 5 min
[7]; peripheral organs (heart, lung, spleen, kidney), 5 to 20 min
  Area under the time-activity curve lower in pre-blocked than in baseline scans: 38 – 76%
[7]; spleen, 5 to 20 min, baseline
  Area under the time-activity curve: 87.1 SUV • min
[7]; spleen, 5 to 20 min, pre-blocked with PBR28 5 mg/kg i.v.
  Area under the time-activity curve: 20.6 SUV • min
[8]; after blockade with PBR28 5 mg/kg i.v.
  Peak uptake of radioactivity in brain: 3.43 SUV
[8]; baseline
  Peak uptake of radioactivity in brain: 1.64 SUV
[9]; without correction for peripheral clearance, ref Petit-Taboue et al., 1991
  Share of uptake in monkey brain that is specific (displaceable): about 50%

## CC(=O)N(Cc1ccccc1O[11CH3])c1cnccc1Oc1ccccc1 [[^11C]PBR28]
[6]; all five organs with high densities of TSPO (lung, heart, brain, kidney, spleen)
  Uptake lower in non-binders than in binders: 50% to 75%
[6]; brain, binders (n = 5)
  Organ uptake (area under time-activity curve): 27.3 ± 3.4 SUV • min
[6]; brain, non-binders (n = 5)
  Organ uptake (area under time-activity curve): 13.8 ± 1.3 SUV • min
[6]; heart, binders (n = 5)
  Organ uptake (area under time-activity curve): 72.3 ± 10.3 SUV • min
[6]; heart, non-binders (n = 5)
  Organ uptake (area under time-activity curve): 29.7 ± 4.7 SUV • min
[6]; kidney, binders (n = 5)
  Organ uptake (area under time-activity curve): 109.3 ± 12.9 SUV • min
[6]; kidney, non-binders (n = 5)
  Organ uptake (area under time-activity curve): 33.4 ± 15.5 SUV • min
[6]; lung, binders (n = 5)
  Organ uptake (area under time-activity curve): 44.9 ± 6.5 SUV • min
[6]; lung, non-binders (n = 5)
  Organ uptake (area under time-activity curve): 13.6 ± 2.0 SUV • min
[6]; spleen, binders (n = 5)
  Organ uptake (area under time-activity curve): 131.6 ± 19.3 SUV • min
[6]; spleen, non-binders (n = 5)
  Organ uptake (area under time-activity curve): 34.1 ± 11.0 SUV • min
[10]; brain
  Decrease of area under the curve by pharmacological blockade: 42%
[10]; kidney
  Decrease of area under the curve by pharmacological blockade: 50%
[10]; lung
  Decrease of area under the curve by pharmacological blockade: 70%
[9]; ref Imaizumi et al., 2008
  Share of uptake in monkey brain that is specific: More than 90%
